For assay [1], the species on record is Oryctolagus cuniculus. Description: Compound was evaluated for antagonism of angiotensin II induced contraction of rabbit aorta rings. Type of assay: functional. Particulars: read-out: pA2 (converted). The essentials: (§1)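 Paired rabbit aortic rings: control ring given increasing AII concentrations at 30-min intervals; second ring given AII with antagonist added 5 min beforehand. Responses expressed as % of control ring maximal contraction; pD2 for AII from concentration-response curves, pA2 by Schild analysis.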

Assay [2] has as its target T1, Type-2 angiotensin II receptor (Rattus norvegicus, UniProt P35351).
T1 sequence (P35351 whole entry): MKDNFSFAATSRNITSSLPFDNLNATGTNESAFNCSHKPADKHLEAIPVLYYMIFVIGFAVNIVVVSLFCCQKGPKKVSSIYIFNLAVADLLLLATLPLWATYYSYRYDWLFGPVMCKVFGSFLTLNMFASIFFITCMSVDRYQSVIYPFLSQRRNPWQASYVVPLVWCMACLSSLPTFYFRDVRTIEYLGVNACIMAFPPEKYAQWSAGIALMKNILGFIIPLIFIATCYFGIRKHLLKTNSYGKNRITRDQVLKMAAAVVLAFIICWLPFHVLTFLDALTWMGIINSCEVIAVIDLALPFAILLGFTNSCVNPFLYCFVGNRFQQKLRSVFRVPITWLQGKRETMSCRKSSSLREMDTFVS
As to the kind of experiment: Activity against low affinity Angiotensin II receptor, type 2 was measured from the ability to inhibit [125I]angiotensin II binding to rat uterine membrane.

Assay [3] has as its target T2, Type-1 angiotensin II receptor B (Rattus norvegicus, UniProt P29089).
T2 sequence (P29089 whole entry): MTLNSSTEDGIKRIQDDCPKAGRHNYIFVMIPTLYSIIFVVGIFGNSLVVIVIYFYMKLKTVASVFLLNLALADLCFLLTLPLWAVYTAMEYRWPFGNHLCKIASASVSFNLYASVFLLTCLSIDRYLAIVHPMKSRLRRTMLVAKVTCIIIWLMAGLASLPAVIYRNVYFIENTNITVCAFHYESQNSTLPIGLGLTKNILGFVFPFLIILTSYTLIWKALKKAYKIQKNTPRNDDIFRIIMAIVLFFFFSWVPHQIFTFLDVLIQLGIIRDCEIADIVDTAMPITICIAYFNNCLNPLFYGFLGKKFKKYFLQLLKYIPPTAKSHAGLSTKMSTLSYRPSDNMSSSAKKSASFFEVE
Description: Activity against high affinity Angiotensin II receptor, type 1 was measured from the ability to inhibit [125I]angiotensin II binding to rat uterine membrane.

The species entered for assay [4] is Oryctolagus cuniculus. Description: Evaluated for antagonism of angiotensin II induced contraction of rabbit aorta rings. Format: functional. To be noted: read-out: pA2 (converted). The method in brief:
as §1

For the molecule `CCCCc1nc(Cl)c(CO)n1Cc1ccc(-n2cccc2C(=O)O)cc1`, the Kb in the assay listed under Oryctolagus cuniculus [1] was 1260 nM.

For the molecule `CCCCc1nc(CCCC)n(Cc2ccc(-n3ccc(-c4nnn[nH]4)c3)cc2)n1`, the IC50 in assay [2] was found to be 220000 nM.

On to `CCCCc1nc(Cl)c(CO)n1Cc1ccc(-c2ccccc2C(=O)O)cc1`, for which the IC50 worked out at 170 nM in assay [3] and 3300 nM in assay [2].

For `CCCCc1nc(CCCC)n(Cc2ccc(-n3c(Cl)cc(Cl)c3-c3nnn[nH]3)cc2)n1`, the IC50 in assay [3] came out at 52 nM; in assay [2], 810000 nM. In the assay listed under Oryctolagus cuniculus [4], the Kb is 20 nM.

As to `CCCCc1nc(CCCC)n(Cc2ccc(-c3ccccc3-c3nnn[nH]3)cc2)n1`, the IC50 in assay [3] stood at 6.5 nM.

For `CCCCc1nc(Cl)c(CO)n1Cc1ccc(-c2ccccc2-c2nnn[nH]2)cc1` [LOSARTAN], the Kb in the assay listed under Oryctolagus cuniculus [1] was 7.94 nM.

These data come from ChEMBL document CHEMBL1126660, “Nonpeptide angiotensin II antagonists: N-phenyl-1H-pyrrole derivatives are angiotensin II receptor antagonists” (J Med Chem, 1993).
